Assay results published in ChEMBL document CHEMBL1649560, “Beta-lactamase-mediated beta-lactam resistance in Campylobacter species: prevalence of Cj0299 (bla OXA-61) and evidence for a novel beta-Lactamase in C. jejuni” (2009).
In brackets after ≈: the same amount, converted by molar mass.

Tests used:
Format in all cases: functional
Campylobacter jejuni [1] = experiment: Antibacterial activity against Campylobacter jejuni isolate P270 harboring blaOXA-61::cat gene by NCCLS agar doubling dilution method
Campylobacter coli [2] = experiment: Antibacterial activity against bla gene-positive and nitrocefin reaction-positive beta-lactamase harboring Campylobacter coli isolate P321 by NCCLS agar doubling dilution method
In short: (§1)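 MICs of β-lactams by agar doubling dilution following the NCCLS (CLSI) Campylobacter Working Group procedure, with C. jejuni NCTC 11168 and C. coli NCTC 11366 as controls. Isolates were from UK poultry flocks. β-Lactamase status was set by Cj0299 PCR (281-bp amplimer) and by a nitrocefin colour change of sonicated lysate within 5 min, or within 30 min on repeat.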

Campylobacter jejuni [3] = experiment: Antibacterial activity against bla gene-negative and nitrocefin reaction-positive beta-lactamase harboring Campylobacter jejuni isolate P843 by NCCLS agar doubling dilution method; in short: as §1
Campylobacter jejuni [4] = experiment: Antibacterial activity against bla gene-positive and nitrocefin reaction-positive beta-lactamase harboring Campylobacter jejuni isolate P285 by NCCLS agar doubling dilution method
In short: (§2)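 MICs by agar doubling dilution per the NCCLS (now CLSI) Campylobacter Working Group method. Isolates came from UK chicken flocks (feces, ceca or farm environment), 2000–2006. C. jejuni NCTC 11168 and C. coli NCTC 11366 served as control strains. The ampicillin resistance cutoff was 8 μg/ml; BSAC/CLSI Enterobacteriaceae guidelines were used for other agents.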

Campylobacter jejuni [5] = experiment: Antibacterial activity against bla gene-positive and nitrocefin reaction-positive beta-lactamase harboring Campylobacter jejuni isolate P305 by NCCLS agar doubling dilution method; in short: as §2
Campylobacter jejuni [6] = experiment: Antibacterial activity against bla gene-positive and nitrocefin reaction-positive beta-lactamase harboring Campylobacter jejuni isolate P1730 by NCCLS agar doubling dilution method; in short: as §2
Campylobacter coli [7] = experiment: Antibacterial activity against bla gene-positive and nitrocefin reaction-positive beta-lactamase harboring Campylobacter coli isolate P1826 by NCCLS agar doubling dilution method; in short: as §1
Campylobacter jejuni [8] = experiment: Antibacterial activity against bla gene-positive and nitrocefin reaction-positive beta-lactamase harboring Campylobacter jejuni isolate P1093 by NCCLS agar doubling dilution method; in short: as §1
Campylobacter jejuni [9] = experiment: Antibacterial activity against Campylobacter jejuni isolate P338 harboring blaOXA-61::cat gene by NCCLS agar doubling dilution method
In short: (§3)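 Agar doubling dilution MICs (NCCLS/CLSI Campylobacter Working Group method) against Cj0299-inactivated mutants. Mutants were made by transforming the C. jejuni isolate with pCI and selecting on Mueller-Hinton agar with 10 μg/ml chloramphenicol for 3–5 days. Chromosomal insertion was confirmed by PCR with Cj0299 and cat primers.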

Campylobacter jejuni [10] = experiment: Antibacterial activity against bla gene-negative and nitrocefin reaction-positive beta-lactamase harboring Campylobacter jejuni isolate P854 by NCCLS agar doubling dilution method; in short: as §1
Campylobacter jejuni [11] = experiment: Antibacterial activity against bla gene-positive and nitrocefin reaction-positive beta-lactamase harboring Campylobacter jejuni isolate P1618 by NCCLS agar doubling dilution method; in short: as §1
Campylobacter coli [12] = experiment: Antibacterial activity against Campylobacter coli by NCCLS agar doubling dilution method
In short: (§4)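 MICs by agar doubling dilution following the NCCLS (CLSI) Campylobacter Working Group procedure, applied to ampicillin- and amoxicillin-resistant isolates from UK chicken flocks (2000–2006). C. jejuni NCTC 11168 and C. coli NCTC 11366 served as control strains. Resistance was called at an ampicillin cutoff of 8 μg/ml. Other agents were judged against Enterobacteriaceae guidelines (BSAC, CLSI).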

Campylobacter jejuni [13] = experiment: Antibacterial activity against bla gene-positive and nitrocefin reaction-positive beta-lactamase harboring Campylobacter jejuni isolate P316 by NCCLS agar doubling dilution method; in short: as §2
Campylobacter jejuni [14] = experiment: Antibacterial activity against Campylobacter jejuni isolate P1093 harboring blaOXA-61::cat gene by NCCLS agar doubling dilution method; in short: as §3
Campylobacter jejuni [15] = experiment: Antibacterial activity against bla gene-negative and nitrocefin reaction-negative beta-lactamase harboring Campylobacter jejuni isolate P835 by NCCLS agar doubling dilution method; in short: as §1
Campylobacter jejuni [16] = experiment: Antibacterial activity against bla gene-positive and nitrocefin reaction-positive beta-lactamase harboring Campylobacter jejuni isolate P338 by NCCLS agar doubling dilution method; in short: as §2
Campylobacter jejuni [17] = experiment: Antibacterial activity against bla gene-negative and nitrocefin reaction-negative beta-lactamase harboring Campylobacter jejuni isolate P850 by NCCLS agar doubling dilution method; in short: as §1
Campylobacter jejuni [18] = experiment: Antibacterial activity against bla gene-positive and nitrocefin reaction-negative beta-lactamase harboring Campylobacter jejuni isolate P1698 by NCCLS agar doubling dilution method; in short: as §1
Campylobacter jejuni [19] = experiment: Antibacterial activity against Campylobacter jejuni by NCCLS agar doubling dilution method; in short: as §4
Campylobacter jejuni [20] = experiment: Antibacterial activity against bla gene-negative and nitrocefin reaction-negative beta-lactamase harboring Campylobacter jejuni isolate P1962 by NCCLS agar doubling dilution method; in short: as §1
Campylobacter jejuni [21] = experiment: Antibacterial activity against bla gene-positive and nitrocefin reaction-negative beta-lactamase harboring Campylobacter jejuni isolate P1699 by NCCLS agar doubling dilution method; in short: as §1
Campylobacter jejuni [22] = experiment: Antibacterial activity against bla gene-positive and nitrocefin reaction-negative beta-lactamase harboring Campylobacter jejuni NCTC 11168 by NCCLS agar doubling dilution method; in short: as §1
Campylobacter coli [23] = experiment: Antibacterial activity against bla-positive and beta-lactamase-weakly positive Campylobacter coli isolate P1627 by NCCLS agar doubling dilution method; in short: as §2
Campylobacter jejuni [24] = experiment: Antibacterial activity against bla gene-positive and nitrocefin reaction-positive beta-lactamase harboring Campylobacter jejuni isolate P1650 by NCCLS agar doubling dilution method; in short: as §1
Campylobacter jejuni [25] = experiment: Antibacterial activity against bla gene-positive and nitrocefin reaction-positive beta-lactamase harboring Campylobacter jejuni isolate P790 by NCCLS agar doubling dilution method; in short: as §2
Campylobacter jejuni [26] = experiment: Antibacterial activity against bla gene-positive and nitrocefin reaction-positive beta-lactamase harboring Campylobacter jejuni isolate P286 by NCCLS agar doubling dilution method; in short: as §2

SMILES	MIC (Campylobacter jejuni [1]) [µg/mL]	MIC (Campylobacter coli [2]) [µg/mL]	MIC (Campylobacter jejuni [3]) [µg/mL]	MIC (Campylobacter jejuni [4]) [µg/mL]	MIC (Campylobacter jejuni [5]) [µg/mL]	MIC (Campylobacter jejuni [6]) [µg/mL]	MIC (Campylobacter coli [7]) [µg/mL]	MIC (Campylobacter jejuni [8]) [µg/mL]	MIC (Campylobacter jejuni [9]) [µg/mL]	MIC (Campylobacter jejuni [10]) [µg/mL]	MIC (Campylobacter jejuni [11]) [µg/mL]	MIC50 (Campylobacter coli [12]) [µg/mL]	MIC90 (Campylobacter coli [12]) [µg/mL]	MIC (Campylobacter jejuni [13]) [µg/mL]	MIC (Campylobacter jejuni [14]) [µg/mL]	MIC (Campylobacter jejuni [15]) [µg/mL]	MIC (Campylobacter jejuni [16]) [µg/mL]	MIC (Campylobacter jejuni [17]) [µg/mL]	MIC (Campylobacter jejuni [18]) [µg/mL]	MIC50 (Campylobacter jejuni [19]) [µg/mL]	other results
C[C@@H](O)[C@H]1C(=O)N2C(C(=O)O)=C(SCCNC=N)C[C@H]12 [IMIPENEM ANHYDROUS]	0.03 (≈ 0.1 µM)	0.12 (≈ 0.401 µM)	0.06 (≈ 0.2 µM)	0.015 (≈ 0.0501 µM)	0.06 (≈ 0.2 µM)	0.015 (≈ 0.0501 µM)	0.03 (≈ 0.1 µM)	0.12 (≈ 0.401 µM)	0.03 (≈ 0.1 µM)	0.06 (≈ 0.2 µM)	0.015 (≈ 0.0501 µM)	0.06 (≈ 0.2 µM)	0.12 (≈ 0.401 µM)	0.06 (≈ 0.2 µM)	0.12 (≈ 0.401 µM)	0.06 (≈ 0.2 µM)	0.06 (≈ 0.2 µM)	0.06 (≈ 0.2 µM)	0.06 (≈ 0.2 µM)	0.03 (≈ 0.1 µM)	MIC90 (Campylobacter jejuni [19]): 0.06 µg/mL (≈ 0.2 µM); MIC (Campylobacter jejuni [20]): 0.015 µg/mL (≈ 0.0501 µM); MIC (Campylobacter jejuni [21]): 0.03 µg/mL (≈ 0.1 µM); MIC (Campylobacter jejuni [22]): 0.03 µg/mL (≈ 0.1 µM); MIC (Campylobacter coli [23]): 0.12 µg/mL (≈ 0.401 µM); MIC (Campylobacter jejuni [24]): 0.06 µg/mL (≈ 0.2 µM); MIC (Campylobacter jejuni [25]): 0.12 µg/mL (≈ 0.401 µM); MIC (Campylobacter jejuni [26]): 0.25 µg/mL (≈ 0.835 µM)
C[C@@H](O)[C@H]1C(=O)N2C(C(=O)O)=C(S[C@@H]3CN[C@H](C(=O)N(C)C)C3)[C@H](C)[C@H]12 [MEROPENEM]	0.008 (≈ 0.0209 µM)	0.12 (≈ 0.313 µM)	0.03 (≈ 0.0782 µM)	0.015 (≈ 0.0391 µM)	0.06 (≈ 0.156 µM)	0.015 (≈ 0.0391 µM)	0.06 (≈ 0.156 µM)	0.5 (≈ 1.3 µM)	0.015 (≈ 0.0391 µM)	0.03 (≈ 0.0782 µM)	0.008 (≈ 0.0209 µM)	0.12 (≈ 0.313 µM)	0.12 (≈ 0.313 µM)	0.12 (≈ 0.313 µM)	0.03 (≈ 0.0782 µM)	< 0.015	0.12 (≈ 0.313 µM)	0.03 (≈ 0.0782 µM)	0.015 (≈ 0.0391 µM)	0.015 (≈ 0.0391 µM)	MIC90 (Campylobacter jejuni [19]): 0.12 µg/mL (≈ 0.313 µM); MIC (Campylobacter jejuni [20]): 0.015 µg/mL (≈ 0.0391 µM); MIC (Campylobacter jejuni [21]): 0.015 µg/mL (≈ 0.0391 µM); MIC (Campylobacter jejuni [22]): 0.08 µg/mL (≈ 0.209 µM); MIC (Campylobacter coli [23]): 0.03 µg/mL (≈ 0.0782 µM); MIC (Campylobacter jejuni [24]): 0.008 µg/mL (≈ 0.0209 µM); MIC (Campylobacter jejuni [25]): 0.12 µg/mL (≈ 0.313 µM); MIC (Campylobacter jejuni [26]): 0.25 µg/mL (≈ 0.652 µM)
CC1(C)S[C@@H]2[C@H](NC(=O)Cc3ccccc3)C(=O)N2[C@H]1C(=O)O [PENICILLIN G]	2 (≈ 5.98 µM)	64 (≈ 191 µM)	64 (≈ 191 µM)	128 (≈ 383 µM)	128 (≈ 383 µM)	64 (≈ 191 µM)	128 (≈ 383 µM)	256 (≈ 766 µM)	16 (≈ 47.8 µM)	256 (≈ 766 µM)	64 (≈ 191 µM)	128 (≈ 383 µM)	128 (≈ 383 µM)	128 (≈ 383 µM)	8 (≈ 23.9 µM)	4 (≈ 12 µM)	128 (≈ 383 µM)	64 (≈ 191 µM)	< 8	64 (≈ 191 µM)	MIC90 (Campylobacter jejuni [19]): 256 µg/mL (≈ 766 µM); MIC (Campylobacter jejuni [20]): 8 µg/mL (≈ 23.9 µM); MIC (Campylobacter jejuni [21]): < 8 µg/mL; MIC (Campylobacter jejuni [22]): 8 µg/mL (≈ 23.9 µM); MIC (Campylobacter coli [23]): 8 µg/mL (≈ 23.9 µM); MIC (Campylobacter jejuni [24]): 64 µg/mL (≈ 191 µM); MIC (Campylobacter jejuni [25]): 128 µg/mL (≈ 383 µM); MIC (Campylobacter jejuni [26]): 128 µg/mL (≈ 383 µM)
CCN1CCN(C(=O)N[C@@H](C(=O)N[C@@H]2C(=O)N3[C@@H]2SC(C)(C)[C@@H]3C(=O)O)c2ccccc2)C(=O)C1=O [PIPERACILLIN]	8 (≈ 15.5 µM)	> 256	> 256	> 256	> 256	> 512	512 (≈ 989 µM)	128 (≈ 247 µM)	8 (≈ 15.5 µM)	> 256	> 512	512 (≈ 989 µM)	512 (≈ 989 µM)	> 256	16 (≈ 30.9 µM)	> 256	> 256	> 256	> 512	≥ 512	MIC (Campylobacter coli [12]): 512 µg/mL (≈ 989 µM); MIC90 (Campylobacter jejuni [19]): > 512 µg/mL; MIC (Campylobacter jejuni [20]): > 256 µg/mL; MIC (Campylobacter jejuni [21]): 256 µg/mL (≈ 495 µM); MIC (Campylobacter jejuni [22]): 512 µg/mL (≈ 989 µM); MIC (Campylobacter coli [23]): 512 µg/mL (≈ 989 µM); MIC (Campylobacter jejuni [24]): > 512 µg/mL; MIC (Campylobacter jejuni [25]): 128 µg/mL (≈ 247 µM); MIC (Campylobacter jejuni [26]): > 256 µg/mL
